Values joined by “and” are separate entries in the source; they are usually repeats but may differ in a detail not shown here. Equal values may be shown once.
What was measured:
[1] = system: L1210; assay: Compound was evaluated for antitumor activity against mice implanted with lymphatic leukemia L1210 cells (10e6 tumor cells) after intraperitoneal administration of 50 mg/kg per injection; assay type: functional; settings: Mus musculus, L1210, ip
[2] = system: L1210; assay: Concentration required to inhibit proliferation of cultured lymphoid leukemia L1210 cells to 50% growth over 48 hours; assay type: functional, cell-based; settings: Mus musculus, L1210, 48 h
How it was run: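 Cultured lymphoid leukemia L1210 cells were exposed to agent for 48 h. IC50 is the micromolar concentration that holds proliferation to 50% growth.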

[3] = system: P388; assay: Compound was evaluated for antitumor activity against mice implanted with lymphatic leukemia P388 cells (10e6 tumor cells) after intraperitoneal administration of 300 mg/kg per injection (1-5 days); assay type: functional; settings: Mus musculus, P388, ip
How it was run: (§1)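 Mice implanted ip with 10⁶ lymphocytic leukemia P388 cells; drug given ip on days 1-5. Read-out is % increase in life span (% ILS) versus untreated controls, reported at the highest nontoxic dose tested.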

[4] = Compound's concentration required to inhibit proliferation of cultured KB cells to 50% growth during 48 hours.; assay type: functional, cell-based; settings: Homo sapiens
[5] = system: P388; assay: Compound was evaluated for antitumor activity against mice implanted with lymphatic leukemia P388 cells (10e6 tumor cells) after intraperitoneal administration of 100 mg/kg per injection; assay type: functional; settings: Mus musculus, P388, ip
[6] = system: L1210 (mouse); assay: Compound was evaluated for antitumor activity against mice implanted with lymphatic leukemia L1210 cells (10e6 tumor cells) after intraperitoneal administration of 50 mg/kg per injection (single dose on day 1); settings: L1210, ip, 24 h
[7] = system: L1210; assay: Effect of the compound(5 uM) on DNA synthesis in L1210 cells in culture measured as incorporation of [5-3H]-Urd; assay type: functional, Mus musculus
How it was run: (§2)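 Cultured L1210 cells were treated with agent at 2.5–50 μM. Labeled precursor incorporation is reported as percent of control: [3H]dThd into DNA, […] into DNA and RNA, and [3H]L-Leu into protein.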

[8] = system: L1210; assay: Effect of the compound(10 uM) on DNA synthesis in L1210 cells in culture measured as incorporation of [3H]L-Leu; assay type: functional, Mus musculus; settings: in the assay text read “protein synthesis” for “DNA synthesis”; how it was run: as §2
[9] = system: L1210; assay: Effect on the mitosis of cultured L1210 cells measured in metaphase at 12 hours and 100 uM concentration; assay type: functional, Mus musculus
How it was run: (§3)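 Cultured L1210 cells were exposed for 12 h to 0, 3, 10, 30, 50 or 100 μM agent. Read-out was the percentage of cells in metaphase.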

[10] = system: L1210; assay: Effect of the compound(5 uM) on RNA synthesis in L1210 cells in culture measured as […]; assay type: functional, Mus musculus
[11] = system: L1210; assay: Effect on the mitosis of cultured L1210 cells measured in metaphase at 12 hours and 0 uM concentration; assay type: functional, Mus musculus; how it was run: as §3
[12] = system: L1210; assay: Effect of the compound(25 uM) on DNA synthesis in L1210 cells in culture measured as incorporation of [3H]L-Leu; assay type: functional, Mus musculus; settings: in the assay text read “protein synthesis” for “DNA synthesis”; how it was run: as §2
[13] = system: L1210; assay: Effect of the compound(25 uM) on RNA synthesis in L1210 cells in culture measured as […]; assay type: functional, Mus musculus
[14] = system: L1210; assay: Effect of the compound(25 uM) on DNA synthesis in L1210 cells in culture measured as incorporation of [3H]dThd; assay type: functional, Mus musculus; how it was run: as §2
[15] = system: L1210; assay: Effect on the mitosis of cultured L1210 cells measured in metaphase at 12 hours and 3 uM concentration; assay type: functional, Mus musculus; how it was run: as §3
[16] = system: P388; assay: Compound was evaluated for antitumor activity against mice implanted with lymphatic leukemia P388 cells (10e6 tumor cells) after intraperitoneal administration of 75 mg/kg per injection (1-5 days); assay type: functional; settings: Mus musculus, P388, ip; how it was run: as §1
[17] = system: L1210; assay: Effect of the compound(5 uM) on DNA synthesis in L1210 cells in culture measured as incorporation of [3H]-L-Leu; assay type: functional, Mus musculus; settings: in the assay text read “protein synthesis” for “DNA synthesis”; how it was run: as §2
[18] = system: L1210; assay: Effect of the compound(25 uM) on DNA synthesis in L1210 cells in culture measured as incorporation of [5-3H]-Urd; assay type: functional, Mus musculus; how it was run: as §2
[19] = system: L1210; assay: Effect of the compound(10 uM) on RNA synthesis in L1210 cells in culture measured as incorporation of [5-3H]-Urd; assay type: functional, Mus musculus; how it was run: as §2
[20] = system: L1210; assay: Effect on the mitosis of cultured L1210 cells measured in metaphase at 12 hours and 10 uM concentration; assay type: functional, Mus musculus; how it was run: as §3
[21] = system: L1210; assay: Effect on the mitosis of cultured L1210 cells measured in metaphase at 12 hours and 30 uM concentration; assay type: functional, Mus musculus; how it was run: as §3
[22] = system: L1210; assay: Effect of the compound(10 uM) on DNA synthesis in L1210 cells in culture measured as incorporation of [5-3H]-Urd; assay type: functional, Mus musculus
[23] = system: P388; assay: Compound was evaluated for antitumor activity against mice implanted with lymphatic leukemia P388 cells (10e6 tumor cells) after intraperitoneal administration of 400 mg/kg per injection (1-5 days); assay type: functional; settings: Mus musculus, P388, ip; how it was run: as §1
[24] = system: L1210; assay: Effect of the compound(10 uM) on DNA synthesis in L1210 cells in culture measured as incorporation of [3H]dThd; assay type: functional, Mus musculus; how it was run: as §2
[25] = system: L1210; assay: Effect of the compound(2.5 uM) on RNA synthesis in L1210 cells in culture measured as […]; assay type: functional, Mus musculus
[26] = system: L1210; assay: Effect of the compound(2.5 uM) on DNA synthesis in L1210 cells in culture measured as incorporation of [3H]L-Leu; assay type: functional, Mus musculus; settings: in the assay text read “protein synthesis” for “DNA synthesis”; how it was run: as §2
[27] = system: P388; assay: Compound was evaluated for antitumor activity against mice implanted with lymphatic leukemia P388 cells (10e6 tumor cells) after intraperitoneal administration of 13 mg/kg per injection (1-5 days); assay type: functional; settings: Mus musculus, P388, ip; how it was run: as §1
[28] = system: L1210; assay: Effect of the compound(2.5 uM) on DNA synthesis in L1210 cells in culture measured as incorporation of [5-3H]-Urd; assay type: functional, Mus musculus
[29] = system: P388; assay: Compound was evaluated for antitumor activity against mice implanted with lymphatic leukemia P388 cells (10e6 tumor cells) after intraperitoneal administration of 5 mg/kg per injection (1-5 days); assay type: functional; settings: Mus musculus, P388, ip; how it was run: as §1

Compound: CCOC(=O)Nc1cc(NC(c2ccccc2)c2ccccc2)c([N+](=O)[O-])c(N)n1
- ILS at 50 mg/kg [1]: 0%

Compound: CCOC(=O)Nc1cc(NC(C)C(=O)c2ccccc2)c([N+](=O)[O-])c(N)n1 (centres undefined)
- IC50 [2]: 37 µM
- ILS at 300 mg/kg [3]: 2%

Compound: CCOC(=O)Nc1cc(N)c(N)c(N)n1
- IC50 [4]: 10 µM
- ILS at 100 mg/kg [5]: 0%

Compound: CCOC(=O)Nc1cc(N(C)CC(O)c2ccccc2)c(N)c(N)n1 (centres undefined)
- ILS at 50 mg/kg [6]: 4%

Compound: COC(=O)Nc1cc(NC(C)/C(=N/O)c2ccccc2)c([N+](=O)[O-])c(N)n1 (centres undefined)
- Control [7]: 52% and 89%
- Control [8]: 40%
- IC50 [2]: 5.8 µM
- Cells in metaphase [9]: 14%
- Control [10]: 86%
- Cells in metaphase [11]: 2%
- Control [12]: 26%
- Control [13]: 64%
- Control [14]: 21%
- Cells in metaphase [15]: 3%
- ILS at 75 mg/kg [16]: 82%
- Control [17]: 79%
- Control [18]: 65%
- Control [19]: 52%
- Cells in metaphase [20]: 3%
- Cells in metaphase [21]: 25%
- Uridine incorporation into DNA (% of control) [22]: 46% and 62%

Compound: CCOC(=O)Nc1cc(N[C@@H](C)C(=O)c2ccccc2)c([N+](=O)[O-])c(N)n1
- IC50 [2]: 27 µM
- ILS at 400 mg/kg [23]: 39%

Compound: CCOC(=O)Nc1cc(NC(C)/C(=N/O)c2ccc(OC)cc2)c([N+](=O)[O-])c(N)n1 (centres undefined)
- Control [7]: 60%
- Control [8]: 82%
- Control [24]: 44%
- IC50 [2]: 4.2 µM
- Cells in metaphase [9]: 2%
- Control [10]: 47%
- Cells in metaphase [11]: 2%
- Control [25]: 55%
- Control [26]: 69%
- Cells in metaphase [15]: 6%
- Control [17]: 87%
- ILS at 13 mg/kg [27]: 84%
- Control [28]: 78% and 73%
- Control [19]: 35%
- Cells in metaphase [20]: 26%
- Cells in metaphase [21]: 24%
- Uridine incorporation into DNA (% of control) [22]: 39%

Compound: CCOC(=O)Nc1cc(NC(C)/C(=N/O)c2ccc(O)cc2)c([N+](=O)[O-])c(N)n1 (centres undefined)
- IC50 [2]: 18 µM
- ILS at 5 mg/kg [29]: 57%

From ChEMBL document CHEMBL1126221, “Antimitotic agents: structure-activity studies with some pyridine derivatives” (J Med Chem, 1992)
